A short description of this data set: Toxicity liver stage against HepG2, at 10uM. Details: test concentration 10 uM, cell line HepG2-A16-CD81EGFP. The data set is classed as cell-based. The conditions noted are these: human, HepG2-A16-CD81EGFP cells; read-out: INHIBITION
In outline:
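Uninfected HepG2-A16-CD81EGFP cells, 3 × 10^3 per well, 1536-well, plated on prespotted compound at 10 μM final, parasite-free screening media added to match infected plates; puromycin 10 μM positive, DMSO 0.5% negative; run in parallel with 48 h PbLuc assay at 37 °C, 5% CO2; viability by CellTiter-Glo luminescence, normalized to controls.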
As for `Fc1ccc(C2CN(c3ncnc4nc[nH]c34)CCO2)cc1` (stereo not given), the cytotoxicity at 10 µM came out at 13.1%.

Take `CC(=O)NC[C@@H]1C=C(C)[C@H](CC(=O)NCc2cccnc2)C[C@H]1C(C)C`: the cytotoxicity at 10 µM came to 4.33%.

For the molecule `O=C1CC2(CCN(C(=O)c3ccncc3)CC2)Oc2c(Cl)cc(Cl)cc21`, the cytotoxicity at 10 µM amounted to 5.17%. As for `CC1=Nc2c(c(=O)[nH]n2C(C)C)C(c2cccc(OC(F)F)c2)S1` (stereo not given), the cytotoxicity at 10 µM was 8.13%. Take `Cn1nc(CN2CCOCC2)c2c1CN(C(=O)c1ccc[nH]1)C2`: the cytotoxicity at 10 µM was 8.46%. Then `CCS(=O)(=O)N1CCC2(CN(C(=O)c3cn(C)cn3)C2)C1`, with 6.4%; and `O=C(NCCN1CCCC1)c1cc2c(s1)CCN2C(=O)c1ccccc1`, with 0.559%; and `O=C(C1CCOCC1)N1CCc2ncnc(-c3ccccc3)c2CC1`, with -6.09%.

Regarding `O=C(Cc1ccccc1)N1CCn2cc(Cn3cncn3)nc2C1`, the cytotoxicity at 10 µM is -137%.

Turning to `O=C(Cn1nc2c(cc1=O)CCCC2)N[C@@H](Cc1ccccc1)C(=O)O`, the cytotoxicity at 10 µM is 3.17%.

With `Cc1nn(CCNC(=O)c2cc(C3CC3)[nH]n2)c(C)c1Cl`, the cytotoxicity at 10 µM is -3.73%.

For `COc1ccc2c(=O)ccn(CC(=O)O)c2c1`, the cytotoxicity at 10 µM is 10.2%. Consider `CN(C)c1ncc(-c2ccc(C(N)=O)cc2)c(C2CNCCO2)n1` (stereo not given), for which the cytotoxicity at 10 µM is -1.42%. For `CNc1cc(C2CN(C(=O)c3ccn(C)n3)CCO2)nc(C)n1` (stereo not given), the cytotoxicity at 10 µM amounted to 12.6%. In the case of `O=C(c1cncs1)N1CCCC1c1ccn[nH]1` (stereo not given) it was -11.9%. In the case of `CCCC(=O)N1CCC(c2ncc3c(n2)CCNC3)CC1` it was -23.1%; in that of `Cc1ncncc1C(=O)N1CCCC(c2[nH]ncc2S(C)(=O)=O)C1` (stereo not given), -4.41%; in that of `Cc1nn(C)c(C)c1NC(=O)CNC(c1ccccc1)C1CCCC1` (stereo not given), -0.0764%.

As to `CC(C)c1ccc(OCCC(=O)N(C)CC(=O)N(C)C)cc1`, the cytotoxicity at 10 µM stood at 4.72%. Then `Cc1c(NC(=O)CN(C)S(C)(=O)=O)cccc1OC1CCCC1`, with -0.302%. In the case of `c1cc2c(cc1CN1CCN(Cc3noc(C4CC4)n3)CC1)OCO2` it was 15.8%; in that of `Cc1cscc1C(=O)Nc1cncnc1N(C)C`, 0.137%; in that of `CN(C)C(=O)CN(C)C(=O)c1cccn1CCc1ccccc1`, 1.17%. In the case of `CN(C)S(=O)(=O)c1ccc(=O)n(CC2CCCO2)c1` (stereo not given) it was -3.54%; in that of `Cc1ccc(C(=O)NCCS(=O)(=O)N2CCSCC2)n1C`, -0.506%; in that of `CCN(CC)c1ccc(CNC(=O)c2ccc(=O)[nH]n2)cn1`, 4.16%. Turning to `N#Cc1ccccc1N1CCN(C(=O)NCCN2CCOCC2)CC1`, the cytotoxicity at 10 µM was found to be 1.08%.

As for `COCCCNC1CCCN(c2ccc(C)nn2)C1` (stereo not given), the cytotoxicity at 10 µM is -9.9%. Then `Cc1nc(CN2CCC(CNC(=O)Nc3ccccc3)CC2)oc1C`, with 3.54%; and `Cn1cc(-c2csc(N3CCN(c4nccs4)CC3)n2)cn1`, with 6.23%.

As to `c1ccc(-c2cc(CN3CCc4cncnc4C3)on2)cc1`, the cytotoxicity at 10 µM was 11.3%. As for `COc1ccc(F)cc1CSCC(=O)N(CCC#N)CCC#N`, the cytotoxicity at 10 µM amounted to 0.0531%. For the molecule `Cc1ccc(O)c(C(=O)N2CCCC2c2nncn2CC(C)C)c1` (stereo not given), the cytotoxicity at 10 µM is -3.27%. In the case of `Cc1ccc(-n2ccnc2)c(C(=O)NCCCN(C)C)c1`, the cytotoxicity at 10 µM was -152%. In the case of `CC(C)Oc1ccc(-c2csc(Cn3ccc(=O)[nH]c3=O)n2)cc1` it was 0.137%; in that of `CNC(=O)C(NC(=O)CCc1cccc(OC2CCCC2)c1)C(C)C` (stereo not given), 10.9%. Then `NC(=O)NC(=O)CCSCc1cc(F)cc2cccnc12`, with 1.88%. With `CN(CC(N)=O)C(=O)c1cnc(-c2ccc(Cl)s2)s1`, the cytotoxicity at 10 µM was -5.02%. In the case of `N#Cc1ccc(N2CCCN(c3nccs3)CC2)nc1` it was 32.5%; in that of `CC(Cn1ccnc1)NC(=O)NCCN1CCc2ccccc2C1` (stereo not given), 7.65%; in that of `c1csc(N2CCN(c3nccn4cnnc34)CC2)n1`, -5.81%.

On to `CC(=O)NC1CCCN(C(=O)CNc2cc(Cl)cc(Cl)c2)C1` (stereo not given), for which the cytotoxicity at 10 µM is -1.68%. For `CCc1noc(C(C)N(C)CC(=O)Nc2cccc(C)n2)n1` (stereo not given), the cytotoxicity at 10 µM worked out at 0.407%.

Turning to `Cc1n[nH]c(C2CN(C(=O)CCc3ccco3)CCO2)n1` (stereo not given), the cytotoxicity at 10 µM was -1.95%.

With `COCCOCC(=O)Nc1ccc(C)cc1F`, the cytotoxicity at 10 µM was -3.81%. In the case of `Cc1ccc(CN2C[C@@H](C(=O)O)[C@H](c3cccnc3)C2)s1` it was 4.17%; in that of `O=C(c1cccc(S(=O)(=O)NCCc2nccs2)c1)N1CCOCC1`, -4.19%; in that of `O=C1CN(C(=O)CC2C(=O)NCCN2CC2CCCCC2)CCN1` (stereo not given), -7.41%. In the case of `CN(CCc1ncnn1-c1ccccc1Cl)C1CCS(=O)(=O)C1` (stereo not given) it was 9.53%; in that of `CCCC(C(=O)NC1CCN(S(C)(=O)=O)CC1)n1cccc1` (stereo not given), -3.71%. Then `CC(C)CN1CC(C(=O)NCCc2c[nH]cn2)CC1=O` (stereo not given), with -3.62%; and `Cn1ccnc1SCCNC(=O)c1cc(S(N)(=O)=O)ccc1F`, with -3.45%; and `CCc1nc2c(c(N3CCOCC3)n1)CCN(C(=O)N1CCCC1)CC2`, with 7.6%. With `C[C@@H]1CN(C(=O)CCc2cnn(C)c2)C[C@@]1(O)C1CCC1`, the cytotoxicity at 10 µM was -11.4%. In the case of `CCC(C(=O)N(C)Cc1cc(COC)[nH]n1)n1cccn1` (stereo not given) it was -5.89%; in that of `COCCn1ccnc1C1CCN(C(=O)c2cccc(COC)n2)CC1`, 1.62%; in that of `COc1nc(C)c(C(=O)N2CCN(c3ncccc3C)CC2)s1`, 2.87%. Turning to `N#CC1(C(=O)N2C[C@H](Nc3ncccn3)[C@@H](C3CC3)C2)CCOCC1`, the cytotoxicity at 10 µM was found to be 5.44%. `Cc1nn(C)c(C)c1-c1nc2cc(S(=O)(=O)N3CCCC3)ccc2n1C`: the cytotoxicity at 10 µM is -6.05%.

`CC(=O)N1CCN(c2cc(-n3cnc(C)c3C)nc(C)n2)CC1`: the cytotoxicity at 10 µM was 0.727%. In the case of `Cc1cccnc1[C@H](C)NC(=O)Cc1cc2c(cc1Cl)OCCO2` it was -8.26%; in that of `COc1ccc(F)c(CN2CCC3(CCC(=O)N(CC(N)=O)C3)CC2)c1`, 12%. Take `NC(=O)CN1CCC(C(=O)N2CCCC(OCc3cccnc3)C2)CC1` (stereo not given): the cytotoxicity at 10 µM was -1.88%.

As for `CCC1CN(C(=O)CN2CCN(c3nccc(OC)n3)CC2)CCO1` (stereo not given), the cytotoxicity at 10 µM is -6.21%. In the case of `CC(C(=O)NC(N)=O)N(C)CCCc1cc(-c2ccccc2)no1` (stereo not given) it was -8.63%; in that of `Cc1noc(C)c1C(=O)N1CCCC(c2cc(C(F)(F)F)[nH]n2)C1` (stereo not given), -0.855%.

On to `Cc1cc(NC(=O)CN2CCCC2c2c(C)nn(C)c2Cl)on1` (stereo not given), for which the cytotoxicity at 10 µM is -0.945%. In the case of `CCc1nnc2n1CCN(Cc1csc(NC(C)=O)n1)C2` it was -1.45%.

Turning to `COc1ccc(CNCC2CCN(c3ccccc3OC)C2)cc1O` (stereo not given), the cytotoxicity at 10 µM is -8.54%. Turning to `Cc1cccc(-c2ccc(C(=O)NCC3CCCO3)c(=O)[nH]2)c1` (stereo not given), the cytotoxicity at 10 µM is -7.36%.

Turning to `CCN1CCN(C(=O)COCc2cccc(OC)c2)CC1`, the cytotoxicity at 10 µM was -11.5%. As to `CN(Cc1ccco1)C(=O)c1cccc(N2CCCC2=O)c1`, the cytotoxicity at 10 µM was -4.5%. Consider `Cc1cnn(CC2CCCN2C(=O)c2sccc2-n2cnnn2)c1` (stereo not given), for which the cytotoxicity at 10 µM is -15%.

Turning to `CCCc1noc2ncc(C(=O)N3CCCC3c3cnn(C)c3)cc12` (stereo not given), the cytotoxicity at 10 µM was -11.9%. In the case of `CCc1nc(C2CCCN2Cc2cc(=O)n(C)c(=O)n2C)no1` (stereo not given) it was -11.5%; in that of `Cc1ccc(NC2CCN(C(=O)COC3CCCC3)CC2)nn1`, 2.31%; in that of `O=C(NCc1ccccc1)NCC(O)c1cccc(F)c1` (stereo not given), -5.09%. For `CC(=O)Nc1nc(C(=O)N2CCCCC2Cn2cccn2)cs1` (stereo not given), the cytotoxicity at 10 µM is -31.4%. For `Cc1nc(CN(C)C2CCN(Cc3ccc(C(N)=O)cc3)C2)no1` (stereo not given), the cytotoxicity at 10 µM is -12.7%. On to `Cc1nn(C)c(N2CCOCC2)c1CNCc1ccnn1C`, for which the cytotoxicity at 10 µM is -1.66%. Then `Cc1nc(CN2CCCN(C(=O)c3c(C)noc3C)CC2)cs1`, with -2.87%; and `COc1ccc(CCC(=O)N2CCCC2Cn2cc(C)cn2)cc1F` (stereo not given), with 2.36%; and `O=C(NCc1cnc2n1CCN(Cc1ccsc1)CC2)C1CCC1`, with -2.53%. Then `Cn1ncc2c1C(COCC1CC1)N(Cc1ccoc1)CC2` (stereo not given), with 1.04%; and `c1cncc(N2CCC3(CCCN(c4ccncc4)C3)CC2)c1`, with 1.84%; and `Cc1ccc(O[C@@H]2C[C@H]3CN(C(=O)c4cnccn4)CCN3C2)cc1`, with 1.12%. In the case of `COCCN1CCc2cc(C(=O)N(C)C)c(NCC3CC3)nc2CC1` it was 4.44%; in that of `O=C(c1ccnnc1)N1CC[C@]2(C[C@H](Oc3ncccc3F)CO2)C1`, 3.42%; in that of `CC(C)N1CCOCC2(CCCN(C(=O)c3cn(C)cn3)C2)C1` (stereo not given), 1.88%.

As for `Cn1cc(CN2C[C@H](Oc3ncccc3F)[C@H]3OCCC[C@H]32)cn1`, the cytotoxicity at 10 µM stood at 2.72%. In the case of `CN(C)C(=O)CN1CCCC2(CCN(c3ccc(C#N)cn3)C2)C1` (stereo not given) it was 4.01%; in that of `CC(C)C(=O)N1CCC[C@]2(C(=O)N(C)C)CN(c3ccccn3)C[C@@H]2C1`, 30.7%. Then `O=C1[C@@H]2CC[C@@H](CN(Cc3nnc(C4CC4)o3)C2)N1Cc1cscn1`, with 9.57%; and `Cc1oc(C(C)C)cc1C(=O)N1C[C@@H]2CC[C@H]1CN(c1ncccn1)C2`, with -126%. Then `O=C(CCn1cc(Cl)cn1)N1C[C@H]2CC[C@@H](C1)N(Cc1ccccn1)C2`, with 7.15%.
